Data from ChEMBL document CHEMBL1129463, “Discovery of 1,5-benzodiazepines with peripheral cholecystokinin (CCK-A) receptor agonist activity (II): Optimization of the C3 amino substituent” (J Med Chem, 1996).
Activity calls are given as the source filed them. No cut-off for these calls is given here.

Assays:
Mus musculus [1] = assay: Compound was tested in vivo for its activity in mouse gallbladder emptying assay at dose of 0.1 umol/kg ip; type: functional
Cavia porcellus [2] = species: Cavia porcellus; assay: In-vitro potency on the isolated guinea pig gallbladder; type: functional
Mus musculus [3] = assay: Compound was tested in vivo for Percent Maximal response in mouse gallbladder emptying assay at dose of 1 umol/kg po; type: functional
Rattus norvegicus [4] = assay: Compound was tested in vivo for its Percent Maximal anorectic potency in rats at dose of 10 umol/kg po; ia = Inactive; type: functional, organism-based
Mus musculus [5] = assay: Compound was tested in vivo Percent Maximal response activity in mouse gallbladder emptying assay at dose of 1 nmol/kg ip
Cavia porcellus [6] = species: Cavia porcellus; assay: Maximum contractile response at 30 uM, normalized to CCK-8 (1 uM); type: functional
Cavia porcellus [7] = species: Cavia porcellus; assay: In vitro functional activity on the isolated guinea pig gallbladder; parameters: concentration or dose not given beside the values
[8] = biological target: Cholecystokinin receptor (Homo sapiens) (UniProt P32239+P32238); assay: Selectivity ratio of inhibition of CCK-A vs CCK-B; type: protein assay
In short: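 Displacement of [125I]Bolton-Hunter CCK-8 from membranes of CHO-K1 cells stably transfected with human CCK-A or CCK-B receptor cDNA. pIC50 values were measured for each receptor. The ratio is IC50 CCK-A / IC50 CCK-B.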

[9] = biological target: T1, Gastrin/cholecystokinin type B receptor (Homo sapiens, UniProt P32239); assay: Compound was tested in vitro for its ability to displace [125I]Bolton-Hunter CCK-8 from membrane preparation isolated from CHO-KI cells stably transfected with cDNA of human Cholecystokinin type B receptor; type: cell membranes
T1 sequence (P32239 whole entry): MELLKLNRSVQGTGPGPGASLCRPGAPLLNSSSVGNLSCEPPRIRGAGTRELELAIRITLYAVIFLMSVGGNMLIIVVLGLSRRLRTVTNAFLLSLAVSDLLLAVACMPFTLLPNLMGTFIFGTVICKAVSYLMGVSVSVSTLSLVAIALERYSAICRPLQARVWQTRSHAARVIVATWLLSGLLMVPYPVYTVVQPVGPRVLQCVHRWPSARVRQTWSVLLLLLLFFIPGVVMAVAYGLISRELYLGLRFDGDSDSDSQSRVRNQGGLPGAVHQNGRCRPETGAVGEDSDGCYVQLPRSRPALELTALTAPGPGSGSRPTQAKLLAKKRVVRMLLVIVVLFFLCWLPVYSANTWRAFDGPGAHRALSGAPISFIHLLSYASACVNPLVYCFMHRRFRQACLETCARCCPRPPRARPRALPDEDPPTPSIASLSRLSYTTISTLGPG

Rattus norvegicus [10] = assay: Compound was tested in vivo for its Percent Maximal anorectic potency in rats at dose of 0.5 umol/kg ip; type: functional
[11] = biological target: T2, Cholecystokinin receptor type A (Homo sapiens, UniProt P32238); assay: Compound was tested in vitro for its ability to displace [125I]Bolton-Hunter CCK-8 from membrane preparation isolated from CHO-KI cells stably transfected with cDNA of human Cholecystokinin type A receptor; type: cell membranes
T2 sequence (P32238 whole entry): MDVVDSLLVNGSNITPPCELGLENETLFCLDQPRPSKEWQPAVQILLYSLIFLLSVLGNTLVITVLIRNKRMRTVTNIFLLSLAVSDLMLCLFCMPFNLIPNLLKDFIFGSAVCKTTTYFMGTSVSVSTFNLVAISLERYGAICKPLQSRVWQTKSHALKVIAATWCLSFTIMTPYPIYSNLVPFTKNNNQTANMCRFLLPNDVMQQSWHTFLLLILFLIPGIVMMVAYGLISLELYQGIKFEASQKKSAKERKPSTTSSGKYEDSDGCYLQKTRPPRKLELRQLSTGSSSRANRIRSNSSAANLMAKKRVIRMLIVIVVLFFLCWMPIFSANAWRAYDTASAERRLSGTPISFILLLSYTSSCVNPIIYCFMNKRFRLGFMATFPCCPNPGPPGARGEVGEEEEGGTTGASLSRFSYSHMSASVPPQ

Rattus norvegicus [12] = assay: Compound was tested in vivo for its anorectic potency in rats at dose of 0.1 umol/kg ip; type: functional
Mus musculus [13] = assay: Compound was tested in vivo for its activity in mouse gallbladder emptying assay at dose of 1 umol/kg po; type: functional
Cavia porcellus [14] = species: Cavia porcellus; assay: In vitro Functional activity on the isolated guinea pig gallbladder following incubation at 1 micro M percent contraction normalized to that for CCK-8
In short: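 Contraction is expressed as percent of the CCK-8 (1 μM) response. Non-contracting compounds were tested for antagonism against a CCK-8 curve (10⁻¹¹ to 10⁻⁶ M).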

Rattus norvegicus [15] = assay: Compound was tested in vivo for its Percent Maximal anorectic potency in rats at dose of 0.1 umol/kg ip; type: functional
Rattus norvegicus [16] = assay: Compound was tested in vivo for its Percent Maximal anorectic potency in rats at dose of 1 umol/kg po; type: functional
Rattus norvegicus [17] = assay: Compound was tested in vivo for its anorectic potency in rats at dose of 0.5 umol/kg ip

| SMILES | ED50 (Mus musculus [1]) | EC50 (Cavia porcellus [2]) | Max (Mus musculus [3]) | Max (Rattus norvegicus [4]) | Max (Mus musculus [5]) | Max (Cavia porcellus [6]) | Activity (Cavia porcellus [7]) | Selectivity ratio [8] | IC50 [9] | Max (Rattus norvegicus [10]) | IC50 [11] | ED50 (Rattus norvegicus [12]) | ED50 (Mus musculus [13]) | Activity (Cavia porcellus [14]) | Max (Rattus norvegicus [15]) | Max (Rattus norvegicus [16]) | ED50 (Rattus norvegicus [17]) |
| --- | --- | --- | --- | --- | --- | --- | --- | --- | --- | --- | --- | --- | --- | --- | --- | --- | --- |
| CC(C)N(C(=O)CN1C(=O)C(NC(=O)c2cc3ccccc3[nH]2)C(=O)N(c2ccccc2)c2ccccc21)c1ccccc1 (stereo unspecified) | 0.005 µmol/kg | 501 nM | 85% | inactive | 73% | 49% | 49% | 20 | 316 nM | 56% | 15.8 nM | 0.095 µmol/kg | 0.3 µmol/kg |  |  |  |  |
| CC(C)N(C(=O)CN1C(=O)C(NC(=O)Nc2cccc(C(=O)O)c2)C(=O)N(c2ccccc2)c2ccccc21)c1ccccc1 (stereo unspecified) | 0.0071 µmol/kg | 39.8 nM | 77% |  | 73% | 102% | 100% |  | 10 nM |  | 126 nM |  | 0.055 µmol/kg | 95% | 87% | 58% | 0.06 µmol/kg |
